pIC50: −log10 of the molar value. Calls of active or inactive are those of the source. The rule behind the calls is not given here.
Assays:
[1] = system: RAW264.7; test: Antiinflammatory activity in mouse RAW264.7 cells assessed as inhibition of LPS-induced iNOS mRNA expression at 40 uM after 5 hrs by RT-PCR analysis relative to control; type: functional
Procedure, shortened: (§1)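 RAW 264.7 cells exposed to 1 μg/mL LPS with or without compound for 5 h. Total RNA was analysed by RT-PCR: 25−30 cycles with annealing at 55 °C. Products were separated on 2% agarose gel with SYBR-Safe staining. Experiments in triplicate.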

[2] = system: RAW264.7; test: Antiinflammatory activity in mouse RAW264.7 cells assessed as inhibition LPS-induced TNF-alpha protein expression at 20 uM after 4 hrs by Western blotting analysis relative to control; type: functional
[3] = target: T1, Nuclear factor NF-kappa-B p105 subunit (Mus musculus) (UniProt P25799); test: Inhibition of LPS-induced NF-kappaB p50 binding to DNA in mouse RAW264.7 cells at 10 to 40 uM after 1.5 hrs by spectrophotometry; type: cell-based
T1 sequence (whole entry): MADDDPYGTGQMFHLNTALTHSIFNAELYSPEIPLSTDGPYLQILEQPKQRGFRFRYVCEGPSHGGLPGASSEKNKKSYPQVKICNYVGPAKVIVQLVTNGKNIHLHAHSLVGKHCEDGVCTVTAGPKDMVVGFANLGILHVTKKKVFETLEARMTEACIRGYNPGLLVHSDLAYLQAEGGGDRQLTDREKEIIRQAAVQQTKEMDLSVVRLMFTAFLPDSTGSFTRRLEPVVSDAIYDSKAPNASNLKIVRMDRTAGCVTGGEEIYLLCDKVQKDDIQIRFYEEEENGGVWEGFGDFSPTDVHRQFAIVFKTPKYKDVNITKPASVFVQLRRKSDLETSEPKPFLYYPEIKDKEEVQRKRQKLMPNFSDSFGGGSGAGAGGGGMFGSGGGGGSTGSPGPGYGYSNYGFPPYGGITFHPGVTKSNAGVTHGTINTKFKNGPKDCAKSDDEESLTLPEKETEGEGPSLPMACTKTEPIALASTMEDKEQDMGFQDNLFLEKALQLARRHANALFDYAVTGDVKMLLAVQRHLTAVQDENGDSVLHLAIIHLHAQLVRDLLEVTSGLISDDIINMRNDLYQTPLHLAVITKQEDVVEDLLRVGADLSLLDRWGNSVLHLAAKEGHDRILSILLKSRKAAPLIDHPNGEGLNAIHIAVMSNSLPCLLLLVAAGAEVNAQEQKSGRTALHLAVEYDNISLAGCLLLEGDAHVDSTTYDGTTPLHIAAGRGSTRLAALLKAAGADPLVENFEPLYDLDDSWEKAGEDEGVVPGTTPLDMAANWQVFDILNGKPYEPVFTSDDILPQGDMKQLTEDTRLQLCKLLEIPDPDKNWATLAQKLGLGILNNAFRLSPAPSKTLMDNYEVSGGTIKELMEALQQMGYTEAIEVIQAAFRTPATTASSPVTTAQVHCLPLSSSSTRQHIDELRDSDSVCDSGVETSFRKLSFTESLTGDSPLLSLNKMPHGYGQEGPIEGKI

[4] = system: RAW264.7; test: Inhibition of LPS-induced NFkappaB transcriptional activity in mouse RAW264.7 cells assessed as reduction of phosphorylated IkappaB-alpha level at 10 uM after 30 mins by Western blotting analysis relative to control; type: cell-based
Procedure, shortened: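 Macrophages were exposed to compound for 30 min before LPS stimulation, with proteins extracted 30 min later. Nuclear extracts were prepared in Tris/KCl/NP-40 lysis buffer, then 420 mM NaCl buffer, and the cytosolic fraction was kept for IκB-α. Western blot on PVDF with ECL detection. Tests in triplicate; representative of three separate experiments.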

[5] = system: Rattus norvegicus; test: Antiinflammatory activity in rat paw edema model assessed as inhibition of carrageenan-induced IL-1beta protein expression in paw tissue at 20 mg/kg, po administered 30 mins prior to carrageenan challenge measured after 6 hrs by Western blotting analysis relative to vehicle-treated control; type: functional, organism-based; design: dose 20 mg/kg
Procedure, shortened: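 SD rats received compound orally in 0.5% CMC-Na 30 min before subplantar injection of 0.1 mL 1% carrageenan in saline. Paws were removed at 6 h, homogenized, and iNOS, COX-2 and IL-1β were assessed by Western blot. Triplicate, representative of three experiments.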

[6] = system: RAW264.7; test: Antiinflammatory activity in mouse RAW264.7 cells assessed as inhibition of LPS-induced iNOS protein expression after 16 hrs by Western blotting analysis; type: functional, cell-based
[7] = target: Mitogen-activated protein kinase 1 and 3 (ERK2 and ERK1) (Mus musculus) (UniProt P63085+Q63844); test: Inhibition LPS-induced ERK1/2 phosphorylation at Thr202/Tyr204 in mouse RAW264.7 cells at 40 uM administered 30 mins prior to LPS challenge measured after 30 mins by Western blotting analysis; type: cell-based
Chain of Mitogen-activated protein kinase 1 and 3 (ERK2 and ERK1) (Mus musculus) (P63085 whole entry, looked up): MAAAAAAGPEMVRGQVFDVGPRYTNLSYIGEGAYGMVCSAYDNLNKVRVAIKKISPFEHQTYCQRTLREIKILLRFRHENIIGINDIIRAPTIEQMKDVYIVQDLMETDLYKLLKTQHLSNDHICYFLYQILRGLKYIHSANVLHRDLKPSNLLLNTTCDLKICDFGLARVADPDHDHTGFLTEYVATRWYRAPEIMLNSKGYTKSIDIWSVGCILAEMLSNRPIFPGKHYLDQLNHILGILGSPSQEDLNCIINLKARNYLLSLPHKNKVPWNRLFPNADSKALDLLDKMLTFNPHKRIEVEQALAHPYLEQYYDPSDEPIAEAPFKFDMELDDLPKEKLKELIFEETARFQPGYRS
Chain of Mitogen-activated protein kinase 1 and 3 (ERK2 and ERK1) (Mus musculus) (Q63844 whole entry, looked up): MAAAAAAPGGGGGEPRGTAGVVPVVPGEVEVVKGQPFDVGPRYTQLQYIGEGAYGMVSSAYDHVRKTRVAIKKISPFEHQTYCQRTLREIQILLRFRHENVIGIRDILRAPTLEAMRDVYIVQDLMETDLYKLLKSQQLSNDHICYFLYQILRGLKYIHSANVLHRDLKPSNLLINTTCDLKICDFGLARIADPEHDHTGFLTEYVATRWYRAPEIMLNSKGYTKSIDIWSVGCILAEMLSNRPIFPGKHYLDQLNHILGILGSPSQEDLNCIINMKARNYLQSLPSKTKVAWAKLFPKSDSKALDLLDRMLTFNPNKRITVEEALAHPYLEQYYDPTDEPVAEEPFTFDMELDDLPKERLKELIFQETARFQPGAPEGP
Procedure, shortened: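 RAW 264.7 cells pretreated with compound for 30 min, then stimulated with LPS for 30 min. Protein extracts were Western blotted for phosphorylated ERK and JNK (SDS-PAGE, PVDF, ECL detection).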

[8] = target: Transcription factor p65 (Mus musculus) (UniProt Q04207); test: Inhibition of LPS-induced NF-kappaB p65 binding to DNA in mouse RAW264.7 cells at 10 to 40 uM after 1.5 hrs by spectrophotometry in presence of wild type oligonucleotide; type: cell-based
Chain of Transcription factor p65 (Mus musculus) (Q04207 whole entry): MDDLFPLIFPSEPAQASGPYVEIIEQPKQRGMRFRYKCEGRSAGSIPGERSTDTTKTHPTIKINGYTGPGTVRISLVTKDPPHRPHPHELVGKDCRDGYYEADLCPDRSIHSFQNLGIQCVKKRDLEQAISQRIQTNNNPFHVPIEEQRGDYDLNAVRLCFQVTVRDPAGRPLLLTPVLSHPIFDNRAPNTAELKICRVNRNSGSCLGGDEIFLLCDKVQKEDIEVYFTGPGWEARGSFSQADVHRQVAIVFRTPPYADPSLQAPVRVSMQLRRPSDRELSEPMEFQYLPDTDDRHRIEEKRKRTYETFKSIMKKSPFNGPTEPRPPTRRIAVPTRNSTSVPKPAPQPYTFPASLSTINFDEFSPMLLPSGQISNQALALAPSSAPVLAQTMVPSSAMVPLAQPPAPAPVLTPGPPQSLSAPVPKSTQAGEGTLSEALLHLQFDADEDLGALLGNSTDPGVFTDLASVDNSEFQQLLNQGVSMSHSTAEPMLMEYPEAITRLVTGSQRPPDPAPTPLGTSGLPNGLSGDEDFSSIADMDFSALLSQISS

[9] = system: RAW264.7; test: Antiinflammatory activity in mouse RAW264.7 cells assessed as inhibition of LPS-induced COX2 mRNA expression at 40 uM after 5 hrs by RT-PCR analysis relative to control; type: functional; procedure, shortened: as §1
[10] = system: RAW264.7; test: Antiinflammatory activity in mouse RAW264.7 cells assessed as inhibition of LPS-induced PGE2 production administered 1 hr prior to LPS challenge measured after 20 hrs by EIA relative to control; type: functional, cell-based
Procedure, shortened: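 RAW 264.7 cells plated at 3 × 10^5 cells/mL, pretreated with compound for 1 h, then stimulated with 1 μg/mL LPS for 20 h. PGE2 in the supernatant was measured by immunoassay kit. Mean ± SD of triplicates.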

[11] = target: JNK1/JNK2 (Mus musculus) (UniProt Q91Y86+Q9WTU6); test: Inhibition LPS-induced JNK1/2 phosphorylation at Thr183/[…] in mouse RAW264.7 cells at 40 uM administered 30 mins prior to LPS challenge measured after 30 mins by Western blotting analysis; type: cell-based
Chain of JNK1/JNK2 (Mus musculus) (Q91Y86 whole entry, looked up): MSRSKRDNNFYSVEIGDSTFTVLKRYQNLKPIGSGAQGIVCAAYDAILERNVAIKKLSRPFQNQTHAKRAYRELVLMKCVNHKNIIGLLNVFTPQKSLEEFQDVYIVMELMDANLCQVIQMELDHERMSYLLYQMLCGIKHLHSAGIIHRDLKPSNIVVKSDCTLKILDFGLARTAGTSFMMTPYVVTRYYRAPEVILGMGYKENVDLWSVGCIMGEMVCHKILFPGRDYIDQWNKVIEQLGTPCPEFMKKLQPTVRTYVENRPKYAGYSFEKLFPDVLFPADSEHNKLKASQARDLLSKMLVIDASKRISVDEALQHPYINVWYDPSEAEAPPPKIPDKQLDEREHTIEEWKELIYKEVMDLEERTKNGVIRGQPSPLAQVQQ
Chain of JNK1/JNK2 (Mus musculus) (Q9WTU6 whole entry, looked up): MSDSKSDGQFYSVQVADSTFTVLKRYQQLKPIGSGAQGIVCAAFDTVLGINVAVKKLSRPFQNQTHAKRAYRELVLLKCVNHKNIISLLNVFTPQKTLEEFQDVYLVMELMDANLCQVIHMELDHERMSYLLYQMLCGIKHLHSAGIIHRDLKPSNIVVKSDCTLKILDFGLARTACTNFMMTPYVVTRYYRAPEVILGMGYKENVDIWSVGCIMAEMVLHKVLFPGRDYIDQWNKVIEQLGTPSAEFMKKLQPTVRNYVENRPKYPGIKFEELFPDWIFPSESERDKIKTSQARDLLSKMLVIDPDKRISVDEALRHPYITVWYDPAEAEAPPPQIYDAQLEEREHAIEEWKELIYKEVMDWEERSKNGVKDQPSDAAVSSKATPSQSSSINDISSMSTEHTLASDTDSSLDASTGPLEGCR
Procedure, shortened: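 RAW 264.7 cells pretreated with compound for 30 min, then stimulated with LPS for an additional 30 min. Lysates resolved by 6−15% SDS-PAGE and blotted to PVDF. Primary antibodies were applied overnight at 4 °C and secondary antibodies for 2 h at room temperature. Detection by ECL. Tests in triplicate; blots representative of three separate experiments.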

[12] = system: RAW264.7; test: Inhibition of LPS-induced NF-kappaB transcriptional activity in mouse RAW264.7 cells treated 2 hrs prior to LPS challenge measured after 16 hrs by SEAP reporter gene assay relative to control; type: cell-based
Procedure, shortened: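 NF-κB SEAP reporter assay in RAW 264.7 cells: 2 h compound pretreatment, then LPS for 16 h. Supernatants heated 65 °C for 5 min, then reacted with 2 M diethanolamine, 1 mM MgCl2 and 500 μM MUP for 1 h at 37 °C in the dark. Fluorescence read at ex 360/em 449 nm and normalized to protein. Expressed relative to vehicle control without LPS; triplicates.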

With `C=C1C(=O)O[C@@H]2[C@@H]3[C@@]4(C=C[C@@]3(C)[C@]3(C4)C(=O)O[C@@H]4[C@H]5C(C)=CC[C@H]5[C@](C)(O)C[C@H](OC(C)=O)[C@H]43)[C@](C)(O)CC[C@@H]12` the “fold change (FC)” value [1] was 0.58, the “fold change (FC)” value [2] was 0.76 and the inhibition [3] was “Active”. For the same compound, the inhibition [4] was “Active”, the inhibition [5] was “Active” and the inhibition [6] was “Dose-dependent effect”. The fold change (FC) [7] was 0.21, the inhibition [8] was “inactive” and the “fold change (FC)” value [9] was 0.22. The pIC50 [10] was 4.84, the inhibition [10] was “Dose-dependent effect” and the fold change (FC) [11] was 0.24. For the same compound, the inhibition [12] was “Active”.

Reference: ChEMBL document CHEMBL3259611, “Suppression of inflammatory responses by handelin, a guaianolide dimer from Chrysanthemum boreale, via downregulation of NF-κB signaling and pro-inflammatory cytokine production” (J Nat Prod, 2014)
